The term Cmax denotes the peak of the concentration-time curve.

Series [1] deals with Mitogen-activated protein kinase kinase kinase 2 (Homo sapiens) (UniProt Q9Y2U5). The series can be described thus: Binding affinity to wild-type human partial length MAP3K2 (S315 to H619 residues) expressed in mammalian expression system assessed as residual binding level at 1 uM by Kinomescan method relative to control.
Series [2] deals with MAP/microtubule affinity-regulating kinase 3 (Homo sapiens) (UniProt P27448). The series can be described thus: Binding affinity to wild-type human full length MARK3 (M1 to L729 residues) expressed in bacterial expression system assessed as residual binding level at 1 uM by Kinomescan method relative to control. An outline of the steps: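 Single-point kinome-wide KINOMEscan binding panel, test compound at 1 μM, run by the provider's standard protocol.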

In series [3] the target is Serine/threonine-protein kinase DCLK3 (Homo sapiens) (UniProt Q9C098). The series can be described thus: Binding affinity to wild-type human partial length DCAMKL3 (E140 to V628 residues) expressed in bacterial expression system assessed as residual binding level at 1 uM by Kinomescan method relative to control.
A further series deals with CYP2C9 (Homo sapiens, UniProt P11712). The series can be described thus: Residual activity of CYP2C9 in human liver microsomes at 10 uM using tolbutamide 4-hydroxylase as substrate preincubated for 5 mins followed by NADPH addition measured after 15 mins by LC/MS/MS analysis relative to control. Conditions: probe tolbutamide (4-hydroxylation). (In general: Microsomes from liver hold many membrane-bound enzymes, among them those of drug oxidation.)

In series [4] the target is Non-receptor tyrosine-protein kinase TYK2 (Homo sapiens) (UniProt P29597). Briefly: Binding affinity to wild-type human partial length TYK2 JH1 catalytic domain (V877 to C1187 residues) expressed in mammalian expression system assessed as residual binding level at 1 uM by Kinomescan method relative to control.
In series [5] the target is Serine/threonine-protein kinase TNNI3K (Homo sapiens) (UniProt Q59H18). The series can be described thus: Binding affinity to wild-type human full length TNNI3K (M1 to S835 residues) expressed in bacterial expression system assessed as residual binding level at 1 uM by Kinomescan method relative to control.
Series [6] deals with Tyrosine-protein kinase ITK/TSK (Homo sapiens) (UniProt Q08881). The series can be described thus: Binding affinity to wild-type human partial length ITK (R335 to L620 residues) expressed in bacterial expression system assessed as residual binding level at 1 uM by Kinomescan method relative to control.
For series [7], the system named is Epidermal growth factor receptor (Homo sapiens), P00533 [UNDEFINED MUTATION]. Briefly: Binding affinity to human partial length EGFR L747-S752del/P753S mutant expressed in bacterial expression system assessed as residual binding level at 1 uM by Kinomescan method relative to control. In outline: (§1)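 Kinome-wide selectivity panel run by the KINOMEscan method, with the test compound at a single concentration of 1 μM. Wild-type and mutant kinases were profiled in the same screen.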

Series [8] deals with Receptor-interacting serine/threonine-protein kinase 1 (Homo sapiens) (UniProt Q13546). Briefly: Binding affinity to wild-type human partial length RIPK1 (M1 to K305 residues) expressed in bacterial expression system assessed as residual binding level at 1 uM by Kinomescan method relative to control.
Series [9] has as its target Activin receptor type-1-like (Homo sapiens) (UniProt P37023). The series can be described thus: Binding affinity to wild-type human ACVRL1 (L164 to Q503 residues) expressed in bacterial expression system assessed as residual binding level at 1 uM by Kinomescan method relative to control.
The target in series [10] is Leukocyte tyrosine kinase receptor (Homo sapiens) (UniProt P29376). Briefly: Binding affinity to wild-type human partial length LTK (P422 to S744 residues) expressed in bacterial expression system assessed as residual binding level at 1 uM by Kinomescan method relative to control.
The target of series [11] is Aurora kinase B (Homo sapiens) (UniProt Q96GD4). Briefly: Binding affinity to wild-type human partial length AURKB (D25 to A303 residues) expressed in mammalian expression system assessed as residual binding level at 1 uM by Kinomescan method relative to control.
Series [12] deals with Serine/threonine-protein kinase mTOR (Homo sapiens) (UniProt P42345). Briefly: Binding affinity to wild-type human partial length MTOR (L1382 to W2549 residues) expressed in mammalian expression system assessed as residual binding level at 1 uM by Kinomescan method relative to control.
The target of series [13] is Mitogen-activated protein kinase kinase kinase 20 (Homo sapiens) (UniProt Q9NYL2). The series can be described thus: Binding affinity to wild-type human partial length ZAK (M1 to L331 residues) expressed in bacterial expression system assessed as residual binding level at 1 uM by Kinomescan method relative to control.
Series [14] deals with Mast/stem cell growth factor receptor Kit (Homo sapiens), P10721 [V559D]. The series can be described thus: Binding affinity to human partial length KIT V559D mutant (Y545 to D952 residues) expressed in bacterial expression system assessed as residual binding level at 1 uM by Kinomescan method relative to control. In outline: as §1
Series [15] addresses MAP kinase-activated protein kinase 5 (Homo sapiens) (UniProt Q8IW41). Briefly: Binding affinity to wild-type human partial length MAPKAPK5 (M1 to D322 residues) expressed in mammalian expression system assessed as residual binding level at 1 uM by Kinomescan method relative to control.
Series [16] concerns the target TGF-beta receptor type-2 (Homo sapiens) (UniProt P37173). The series can be described thus: Binding affinity to wild-type human partial length TGFBR2 (I218 to K567 residues) expressed in bacterial expression system assessed as residual binding level at 1 uM by Kinomescan method relative to control.
The subject of series [17] is Phosphatidylinositol 4,5-bisphosphate 3-kinase catalytic subunit alpha isoform (Homo sapiens), P42336 [I800L]. The series can be described thus: Binding affinity to human partial length PIK3CA I800L mutant (R108 to N1068 residues) expressed in mammalian expression system assessed as residual binding level at 1 uM by Kinomescan method relative to control.
Series [18] has as its system Receptor-type tyrosine-protein kinase FLT3 (Homo sapiens), P36888 [D835H]. The series can be described thus: Binding affinity to human partial length FLT3 D835H mutant (V592 to Y969 residues) expressed in bacterial expression system assessed as residual binding level at 1 uM by Kinomescan method relative to control. In outline:
as §1

Series [19] has as its target Phosphorylase b kinase gamma catalytic chain, liver/testis isoform (Homo sapiens) (UniProt P15735). The series can be described thus: Binding affinity to wild-type human partial length PHKG2 (M1 to W300 residues) expressed in bacterial expression system assessed as residual binding level at 1 uM by Kinomescan method relative to control.
A short description of series [20]: Cmax in mouse at 2 mg/kg, iv. Type of series: ADME, organism-based. More on the design: dose 2 mg/kg, route intravenous. Conditions: in vivo.
For series [21], the target named is Serine/threonine-protein kinase MRCK beta (Homo sapiens) (UniProt Q9Y5S2). The series can be described thus: Binding affinity to wild-type human partial length MRCKB (L56 to S417 residues) expressed in bacterial expression system assessed as residual binding level at 1 uM by Kinomescan method relative to control.
Series [22] deals with Insulin receptor-related protein (Homo sapiens) (UniProt P14616). The series can be described thus: Binding affinity to wild-type human partial length INSRR (R950 to E1278 residues) expressed in bacterial expression system assessed as residual binding level at 1 uM by Kinomescan method relative to control.
The target in series [23] is RAC-gamma serine/threonine-protein kinase (Homo sapiens) (UniProt Q9Y243). The series can be described thus: Binding affinity to wild-type human partial length AKT3 expressed in bacterial expression system assessed as residual binding level at 1 uM by Kinomescan method relative to control.

Sequence of MAP kinase-activated protein kinase 5 (Homo sapiens) (Q8IW41 whole entry, the tested form may be a part): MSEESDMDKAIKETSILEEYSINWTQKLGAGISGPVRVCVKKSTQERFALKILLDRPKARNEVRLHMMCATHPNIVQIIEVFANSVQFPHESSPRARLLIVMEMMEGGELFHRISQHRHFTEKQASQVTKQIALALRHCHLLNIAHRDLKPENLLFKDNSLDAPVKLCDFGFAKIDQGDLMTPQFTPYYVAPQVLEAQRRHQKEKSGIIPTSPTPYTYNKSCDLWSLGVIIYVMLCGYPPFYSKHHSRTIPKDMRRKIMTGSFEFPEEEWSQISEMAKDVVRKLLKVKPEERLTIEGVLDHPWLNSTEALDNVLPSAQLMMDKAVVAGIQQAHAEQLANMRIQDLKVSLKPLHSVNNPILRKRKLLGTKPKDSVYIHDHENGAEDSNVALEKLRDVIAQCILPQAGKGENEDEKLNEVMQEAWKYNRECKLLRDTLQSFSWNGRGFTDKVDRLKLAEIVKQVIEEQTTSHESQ
Sequence of Serine/threonine-protein kinase MRCK beta (Homo sapiens) (Q9Y5S2 whole entry, the tested form may be a part): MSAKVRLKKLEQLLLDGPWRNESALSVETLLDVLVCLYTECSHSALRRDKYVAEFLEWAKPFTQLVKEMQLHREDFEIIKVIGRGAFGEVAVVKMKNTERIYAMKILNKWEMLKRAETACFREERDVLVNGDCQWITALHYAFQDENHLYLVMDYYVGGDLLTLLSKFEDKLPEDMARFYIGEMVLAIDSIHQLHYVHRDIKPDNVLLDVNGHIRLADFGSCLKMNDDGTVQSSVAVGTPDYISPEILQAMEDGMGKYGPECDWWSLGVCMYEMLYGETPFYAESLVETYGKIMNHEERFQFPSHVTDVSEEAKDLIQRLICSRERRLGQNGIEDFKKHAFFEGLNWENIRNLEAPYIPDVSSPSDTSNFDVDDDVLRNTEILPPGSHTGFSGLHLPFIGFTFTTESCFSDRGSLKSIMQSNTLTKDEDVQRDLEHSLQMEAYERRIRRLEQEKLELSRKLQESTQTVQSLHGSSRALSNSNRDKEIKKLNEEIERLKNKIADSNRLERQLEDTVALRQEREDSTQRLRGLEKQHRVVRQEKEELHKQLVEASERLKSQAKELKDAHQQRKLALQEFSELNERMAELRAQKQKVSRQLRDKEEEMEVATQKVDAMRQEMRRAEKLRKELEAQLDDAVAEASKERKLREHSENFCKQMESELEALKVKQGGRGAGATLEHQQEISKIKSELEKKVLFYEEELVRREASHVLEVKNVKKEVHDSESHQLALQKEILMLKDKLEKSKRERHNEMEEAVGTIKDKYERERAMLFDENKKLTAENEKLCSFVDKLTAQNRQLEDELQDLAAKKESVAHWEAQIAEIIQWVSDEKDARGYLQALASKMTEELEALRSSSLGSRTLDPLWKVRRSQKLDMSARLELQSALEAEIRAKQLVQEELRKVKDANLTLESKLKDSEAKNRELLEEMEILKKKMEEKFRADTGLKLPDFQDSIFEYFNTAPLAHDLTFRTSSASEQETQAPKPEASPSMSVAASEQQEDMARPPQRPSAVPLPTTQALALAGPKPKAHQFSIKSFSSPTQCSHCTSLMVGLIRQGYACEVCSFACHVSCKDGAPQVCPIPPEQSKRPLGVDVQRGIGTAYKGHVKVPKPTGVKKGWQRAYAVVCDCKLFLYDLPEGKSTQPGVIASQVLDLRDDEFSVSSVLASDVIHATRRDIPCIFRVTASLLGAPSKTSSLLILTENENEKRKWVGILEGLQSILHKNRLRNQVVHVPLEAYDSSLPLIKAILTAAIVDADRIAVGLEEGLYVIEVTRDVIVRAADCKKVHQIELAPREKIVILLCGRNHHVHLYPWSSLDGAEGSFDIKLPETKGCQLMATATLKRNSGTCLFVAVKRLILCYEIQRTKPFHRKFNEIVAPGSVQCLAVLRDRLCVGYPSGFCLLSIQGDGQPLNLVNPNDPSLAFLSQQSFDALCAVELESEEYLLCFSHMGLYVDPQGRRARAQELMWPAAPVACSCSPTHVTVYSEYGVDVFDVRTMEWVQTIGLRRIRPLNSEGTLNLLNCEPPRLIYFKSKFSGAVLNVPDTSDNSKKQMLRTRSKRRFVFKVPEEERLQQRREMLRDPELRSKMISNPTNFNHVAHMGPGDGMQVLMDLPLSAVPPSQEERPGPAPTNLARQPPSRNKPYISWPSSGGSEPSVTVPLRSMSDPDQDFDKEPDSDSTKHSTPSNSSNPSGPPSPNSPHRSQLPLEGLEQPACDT
Sequence of Phosphorylase b kinase gamma catalytic chain, liver/testis isoform (Homo sapiens) (P15735 whole entry, the tested form may be a part, canonical isoform): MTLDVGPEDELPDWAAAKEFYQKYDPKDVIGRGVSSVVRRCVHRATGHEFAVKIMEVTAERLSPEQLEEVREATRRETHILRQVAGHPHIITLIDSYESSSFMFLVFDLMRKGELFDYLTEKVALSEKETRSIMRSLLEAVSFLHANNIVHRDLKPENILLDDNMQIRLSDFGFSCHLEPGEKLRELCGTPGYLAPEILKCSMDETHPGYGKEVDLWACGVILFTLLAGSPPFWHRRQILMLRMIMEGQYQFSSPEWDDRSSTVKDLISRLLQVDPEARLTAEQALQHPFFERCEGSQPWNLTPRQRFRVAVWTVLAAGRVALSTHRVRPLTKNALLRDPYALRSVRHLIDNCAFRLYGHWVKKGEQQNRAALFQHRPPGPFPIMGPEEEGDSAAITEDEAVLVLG
Sequence of Serine/threonine-protein kinase DCLK3 (Homo sapiens) (Q9C098 whole entry, the tested form may be a part): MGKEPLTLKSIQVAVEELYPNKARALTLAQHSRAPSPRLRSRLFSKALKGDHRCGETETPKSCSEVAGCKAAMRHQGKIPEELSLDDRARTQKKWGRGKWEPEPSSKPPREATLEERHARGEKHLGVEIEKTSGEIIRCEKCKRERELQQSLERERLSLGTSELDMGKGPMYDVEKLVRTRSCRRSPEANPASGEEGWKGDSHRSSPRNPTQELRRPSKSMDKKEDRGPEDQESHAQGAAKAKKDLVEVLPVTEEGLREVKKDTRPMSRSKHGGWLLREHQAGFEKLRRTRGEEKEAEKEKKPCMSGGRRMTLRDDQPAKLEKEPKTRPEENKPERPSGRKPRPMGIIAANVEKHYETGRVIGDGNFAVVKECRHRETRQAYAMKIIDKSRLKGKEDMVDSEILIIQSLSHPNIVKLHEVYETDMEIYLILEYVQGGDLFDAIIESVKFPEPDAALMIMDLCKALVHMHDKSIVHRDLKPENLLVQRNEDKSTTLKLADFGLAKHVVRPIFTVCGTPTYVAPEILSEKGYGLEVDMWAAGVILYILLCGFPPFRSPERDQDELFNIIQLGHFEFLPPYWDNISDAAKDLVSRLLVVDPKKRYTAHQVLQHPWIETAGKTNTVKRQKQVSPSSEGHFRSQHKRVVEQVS
Sequence of Epidermal growth factor receptor (Homo sapiens), P00533 [UNDEFINED MUTATION] (P00533 whole entry, looked up, stated change not applied): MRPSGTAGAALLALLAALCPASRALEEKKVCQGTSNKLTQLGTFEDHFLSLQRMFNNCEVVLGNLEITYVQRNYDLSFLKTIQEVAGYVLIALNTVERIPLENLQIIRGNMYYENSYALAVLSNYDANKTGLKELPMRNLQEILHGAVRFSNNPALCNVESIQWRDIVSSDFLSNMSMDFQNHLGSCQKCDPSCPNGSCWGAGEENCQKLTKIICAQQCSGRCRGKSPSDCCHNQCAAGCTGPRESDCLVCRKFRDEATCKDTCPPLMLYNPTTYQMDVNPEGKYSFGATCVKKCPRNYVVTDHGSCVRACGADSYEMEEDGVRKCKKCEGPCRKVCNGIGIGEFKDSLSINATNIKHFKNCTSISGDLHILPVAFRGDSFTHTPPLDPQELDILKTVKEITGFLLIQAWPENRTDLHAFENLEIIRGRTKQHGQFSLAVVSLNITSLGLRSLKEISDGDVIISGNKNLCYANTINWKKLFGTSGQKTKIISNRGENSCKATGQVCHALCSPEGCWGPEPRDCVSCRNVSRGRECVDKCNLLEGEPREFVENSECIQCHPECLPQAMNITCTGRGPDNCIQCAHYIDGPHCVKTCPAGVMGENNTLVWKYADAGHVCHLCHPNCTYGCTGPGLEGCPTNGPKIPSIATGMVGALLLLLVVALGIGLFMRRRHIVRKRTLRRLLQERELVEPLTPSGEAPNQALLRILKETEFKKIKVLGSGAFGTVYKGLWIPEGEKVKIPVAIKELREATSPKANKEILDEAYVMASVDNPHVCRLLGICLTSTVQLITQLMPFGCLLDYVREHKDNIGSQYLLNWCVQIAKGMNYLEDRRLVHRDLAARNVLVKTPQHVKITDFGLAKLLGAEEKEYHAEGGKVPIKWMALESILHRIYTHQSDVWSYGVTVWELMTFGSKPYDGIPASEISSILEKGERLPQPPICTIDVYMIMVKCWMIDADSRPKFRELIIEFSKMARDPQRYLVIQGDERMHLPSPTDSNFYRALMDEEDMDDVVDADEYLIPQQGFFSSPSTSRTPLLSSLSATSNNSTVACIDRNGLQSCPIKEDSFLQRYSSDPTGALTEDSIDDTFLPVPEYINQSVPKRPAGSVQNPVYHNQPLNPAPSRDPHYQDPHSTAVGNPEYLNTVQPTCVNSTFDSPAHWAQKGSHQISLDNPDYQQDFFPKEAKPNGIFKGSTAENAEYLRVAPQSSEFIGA
Sequence of Mitogen-activated protein kinase kinase kinase 2 (Homo sapiens) (Q9Y2U5 whole entry, the tested form may be a part): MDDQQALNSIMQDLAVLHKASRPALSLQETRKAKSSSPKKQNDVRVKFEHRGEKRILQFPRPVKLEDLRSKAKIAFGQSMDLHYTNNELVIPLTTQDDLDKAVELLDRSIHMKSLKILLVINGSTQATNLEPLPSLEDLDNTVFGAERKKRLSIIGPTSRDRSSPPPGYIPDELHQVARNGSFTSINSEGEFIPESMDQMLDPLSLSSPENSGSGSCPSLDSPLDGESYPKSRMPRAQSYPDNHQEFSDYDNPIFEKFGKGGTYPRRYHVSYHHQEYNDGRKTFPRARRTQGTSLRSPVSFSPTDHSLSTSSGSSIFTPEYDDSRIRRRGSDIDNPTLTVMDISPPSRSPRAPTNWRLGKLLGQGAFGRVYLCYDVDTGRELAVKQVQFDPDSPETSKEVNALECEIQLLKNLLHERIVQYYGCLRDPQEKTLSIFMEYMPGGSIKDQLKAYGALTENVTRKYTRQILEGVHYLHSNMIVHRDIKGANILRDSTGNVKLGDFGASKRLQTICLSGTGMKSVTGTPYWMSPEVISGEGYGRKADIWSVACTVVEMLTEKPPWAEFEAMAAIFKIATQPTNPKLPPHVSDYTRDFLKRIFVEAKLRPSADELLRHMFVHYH

As for `C=CC(=O)Nc1cc(Nc2ncc(Cl)c(Nc3ccccc3S(=O)(=O)C(C)C)n2)c(OC)cc1N(C)CCN(C)C`, the Activity in [1] worked out at 32%; in [2], 33%; in [3] it was 30%; in series [4], 17%; in series [5], 100%; in series [6], 0.1%. Further, the Activity in series [7] came out at 0%; in series [8], 82%; in series [9] it was 30%; in [10], 0%; in series [11] it was 39%; in series [12] it was 100%. Moreover, the Activity came out at 86% in series [13]; 31% in [14]; 100% in series [15]; 82% in [16]; 81% in [17]; 1.6% in series [18]. Further, the Activity in [19] is 10%; in [21] it was 100%; in series [22], 0.25%; in series [23], 100%. Besides, the Activity at […], 10 µM at CYP2C9 was 83%. Moreover, the Cmax in series [20] is 0.882 µg/mL.
